Measured values reported in ChEMBL document CHEMBL1765020, “Synthesis and structure-affinity relationships of novel dibenzylideneacetone derivatives as probes for β-amyloid plaques” (J Med Chem, 2011).

assay: Displacement of [125I]IMPY from amyloid beta (1 to 42) aggregate after 2 hrs by gamma counting
Method in brief: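 Competition binding in 1 mL PBS (0.2 M, pH 7.4). Aggregated Aβ1-42 fibrils (60 nM final) with [125I]IMPY and inhibitor at 10^-5 to 10^-10 M, added in ethanol. Nonspecific binding was defined with 1 μM IMPY. Incubated 2 h at 37 °C with shaking, then vacuum-filtered through glass fibre filters and the bound fraction gamma-counted. IC50 was converted to Ki by Cheng-Prusoff; triplicate, mean ± SD.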

Row | Ki [nM] | SMILES
1 | 131 | CN(C)c1ccc(/C=C/C(=O)/C=C/c2ccc(N(c3ccccc3)c3ccccc3)cc2)cc1
2 | 13.7 | CN(C)c1ccc(/C=C/C(=O)/C=C/c2cccc(N)c2)cc1
3 | 2.8 | CN(C)c1ccc(/C=C/C(=O)/C=C/c2ccc(Br)cc2)cc1
4 | 3.7 | CN(C)c1ccc(/C=C/C(=O)/C=C/c2ccc(F)cc2)cc1
5 | 1.2 | CN(C)c1ccc(/C=C/C(=O)/C=C/c2ccccc2)cc1
6 | 78.1 | CN(C)c1ccc(/C=C/C(=O)/C=C/c2ccc(C(=O)O)cc2)cc1
7 | 28.2 | CN(C)c1ccc(/C=C/C(=O)/C=C/c2ccccc2O)cc1
8 | 4.2 | CN(C)c1ccc(/C=C/C(=O)/C=C/c2ccc3[nH]ccc3c2)cc1
9 | 33.3 | CN(C)c1ccc(/C=C/C(=O)/C=C/c2cc([N+](=O)[O-])ccc2OCc2ccccc2)cc1
10 | 2.8 | CN(C)c1ccc(/C=C/C(=O)/C=C/c2ccc(OC(c3ccccc3)(c3ccccc3)c3ccccc3)cc2)cc1
11 | 15.7 | CCN(CC)c1ccc(/C=C/C(=O)/C=C/c2ccc(N(C)C)cc2)cc1
12 | 5.2 | COc1cc(/C=C/C(=O)/C=C/c2ccc(N(C)C)cc2)cc(OC)c1OC
13 | 11.4 | O=C1/C(=C/c2ccc(Cl)cc2)CCC/C1=C\c1ccc(Cl)cc1
14 | 5.4 | COc1ccc(/C=C/C(=O)/C=C/c2ccc(N(C)C)cc2)cc1OC
15 | 49.8 | COc1cc(/C=C/C(=O)CC(=O)/C=C/c2ccc(O)c(OC)c2)ccc1O [CURCUMIN]
16 | 16.2 | CN(C)c1ccc(/C=C/C(=O)/C=C/c2cc(Br)ccc2O)cc1
17 | 18.5 | CN(C)c1ccc(/C=C/C(=O)/C=C/c2c(Cl)cccc2Cl)cc1
18 | 1.3 | Cc1ccc(/C=C/C(=O)/C=C/c2ccc(N(C)C)cc2)cc1
19 | 5.3 | CN(C)c1ccc(/C=C/C(=O)/C=C/c2cccs2)cc1
20 | 1.1 | CN(C)c1ccc(/C=C/C(=O)/C=C/c2ccc(Cl)cc2)cc1
21 | 242 | O=C(/C=C/c1ccccc1)/C=C/c1ccccc1
22 | 24.8 | COc1ccc(/C=C2\CCC/C(=C\c3ccc(OC)cc3)C2=O)cc1

Row | Ki [nM] | SMILES
23 | 5.2 | CN(C)c1ccc(/C=C/C(=O)/C=C/c2ccc([N+](=O)[O-])cc2)cc1
24 | 2 | CN(C)c1ccc(/C=C/C(=O)/C=C/c2ccc(OCc3ccccc3)cc2)cc1
25 | 3.8 | CN(C)c1ccc(/C=C/C(=O)/C=C/c2cccc(Oc3ccccc3)c2)cc1
26 | 2.9 | CNc1ccc(/C=C/C(=O)/C=C/c2ccc(N(C)C)cc2)cc1
27 | 4.7 | COc1cc(/C=C/C(=O)/C=C/c2ccc(N(C)C)cc2)cc(OC)c1
28 | 11.7 | CN(C)c1ccc(/C=C/C(=O)/C=C/c2ccc(-c3ccc(Br)s3)s2)cc1
29 | 2.3 | CN(C)c1ccc(/C=C/C(=O)/C=C/c2ccc(Br)nc2)cc1
30 | 8 | CN(C)c1ccc(/C=C/C(=O)/C=C/c2cccc(N(C)C)c2)cc1
31 | 704 | O=C1/C(=C/c2ccccc2)CCC/C1=C\c1ccccc1 [2,6-DIBENZYLIDENECYCLOHEXANONE]
32 | 8.5 | CN(C)c1ccc(/C=C/C(=O)/C=C/c2ccco2)cc1
33 | 4 | CN(C)c1ccc(/C=C/C(=O)/C=C/c2cccc([N+](=O)[O-])c2)cc1
34 | 9 | O=C(/C=C/c1ccc(Cl)cc1)/C=C/c1ccc(Cl)cc1
35 | 0.8 | CN(C)c1ccc(/C=C/C(=O)/C=C/c2ccc(C(F)(F)F)cc2)cc1
36 | 0.7 | COc1ccc(/C=C/C(=O)/C=C/c2ccc(N(C)C)cc2)cc1
37 | 2640 | CNc1ccccc1/C=C/C(=O)/C=C/c1ccc(N(C)C)cc1
38 | 3.8 | CN(C)c1ccc(/C=C/C(=O)/C=C/c2ccc(Br)s2)cc1
39 | 2.8 | COc1ccc(/C=C/C(=O)/C=C/c2ccc(N(C)C)cc2)c(OC)c1
40 | 5.5 | CN(C)c1ccc(/C=C/C(=O)/C=C/c2cccc(I)c2)cc1
41 | 23 | CN(C)c1ccc(/C=C/C(=O)/C=C/c2ccccn2)cc1
42 | 8.4 | CN(C)c1ccc(/C=C/C(=O)/C=C/c2ccccc2N)cc1
43 | 4 | CN(C)c1ccc(/C=C/C(=O)/C=C/c2cc(C(F)(F)F)cc(C(F)(F)F)c2)cc1
44 | 18.8 | CN(C)c1ccc(/C=C/C(=O)/C=C/c2ccccc2[N+](=O)[O-])cc1

Row | Ki [nM] | SMILES
45 | 4.8 | CN(C)c1ccc(/C=C/C(=O)/C=C/c2ccc(I)nc2)cc1
46 | 1.8 | CN(C)c1ccc(/C=C/C(=O)/C=C/c2ccc3c(c2)OCO3)cc1
47 | 6.5 | COc1ccc(/C=C/C(=O)/C=C/c2ccc(OC)cc2)cc1
48 | 39.1 | COc1cc(OC)c(/C=C/C(=O)/C=C/c2ccc(N(C)C)cc2)c(OC)c1
49 | 18.6 | CN(C)c1ccc(/C=C/C(=O)/C=C/c2ccccc2OCc2ccccc2)cc1
50 | 4.4 | CN(C)c1ccc(/C=C/C(=O)/C=C/c2ccc(OCCOCCF)cc2)cc1
51 | 2.7 | CN(C)c1ccc(/C=C/C(=O)/C=C/c2ccc(N(C)C)cc2)cc1
52 | 5.6 | CN(C)c1ccc(/C=C/C(=O)/C=C/c2ccc(OCCF)cc2)cc1
53 | 5.8 | CN(C)c1ccc(/C=C/C(=O)/C=C/c2ccc[nH]2)cc1
54 | 2.2 | CN(C)c1ccc(/C=C/C(=O)/C=C/c2ccc(Cl)nc2)cc1
55 | 2.5 | COc1ccc2cc(/C=C/C(=O)/C=C/c3ccc(N(C)C)cc3)ccc2c1
56 | 3.7 | CN(C)c1ccc(/C=C/C(=O)/C=C/c2ccc(N)cc2)cc1
57 | 1 | CN(C)c1ccc(/C=C2\CCC/C(=C\c3ccc(N(C)C)cc3)C2=O)cc1
58 | 7 | Nc1ccc(/C=C/C(=O)/C=C/c2ccc(I)cc2)cc1
59 | 9.2 | CN(C)c1ccc(/C=C/C(=O)/C=C/c2c(F)cccc2Cl)cc1
60 | 6.8 | CN(C)c1ccc(/C=C/C(=O)/C=C/c2ccc(O)cc2)cc1
61 | 4.1 | COc1cc(/C=C/C(=O)/C=C/c2ccc(N(C)C)cc2)ccc1OCc1ccccc1
62 | 0.9 | CN(C)c1ccc(/C=C/C(=O)/C=C/c2ccccc2Cl)cc1
63 | 8.1 | CNc1cccc(/C=C/C(=O)/C=C/c2ccc(N(C)C)cc2)c1
64 | 1.9 | CN(C)c1ccc(/C=C/C(=O)/C=C/c2cccc(Br)c2)cc1
65 | 1.2 | CN(C)c1ccc(/C=C/C(=O)/C=C/c2cccc(F)c2)cc1
